From ChEMBL document CHEMBL1129059, “Antitumor properties of some 2-[(dimethylamino)methyl]phenylgold(III) complexes” (J Med Chem, 1996)
Several values for one entry are separate records, joined by “and”; a condition that tells them apart may be missing. Equal values may be shown once. Each block holds one substance with its values, some of them ahead of it.

Experiments:
ZR-75-1 = assay: Compound was tested for in vitro growth inhibition of primary panel tumor cell line ZR-75-1; type: functional, cell-based, Homo sapiens
In short: (§1)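 Primary-panel lines kept in L15, RPMI 1640 plus pyruvate, or MEM, each with 10% FBS. Cells were seeded at 5×10^4–10^5 cells/mL, preincubated 24 h, then exposed 4 h to 0–200 μg/mL from a 2 mg/mL stock in 10% DMA/PBS. After washout and 72 h further growth, cells were read by SRB. IC50 was the concentration giving 50% survival versus untreated controls.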

HX62 cell line = assay: Compound was tested for in vitro growth inhibition of Ovarian carcinoma cell line panel HX62; type: functional, cell-based, Homo sapiens
In short: (§2)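 Ovarian lines grown as monolayers in DMEM with 10% FBS, insulin, hydrocortisone and L-glutamine under 6% CO2. Cells were seeded at 3–5 × 10³/well and left to attach overnight. Compounds were freshly dissolved in DMA or water and applied for 96 h in quadruplicate wells. Growth was measured by SRB and reported as IC50.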

SW 1116 = assay: Compound was tested for in vitro growth inhibition of primary panel tumor cell line SW1116; type: functional, cell-based, Homo sapiens; in short: as §1
A2780 [1] = assay: Compound was tested for in vitro growth inhibition of Ovarian carcinoma cell line panel A2780; type: functional, cell-based, Homo sapiens; in short: as §2
SK-OV-3 [2] = assay: Compound was tested for in vitro growth inhibition of Ovarian carcinoma cell line panelSK-OV-3; type: functional, cell-based, Homo sapiens; in short: as §2
[3] = Solubility at 25 degrees Celsius in 1-Octanol; type: physicochemical
In short: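 A sample was tumbled in 1-octanol at 25 °C for 24 h and filtered. An aliquot was evaporated and the residue taken up in dilute aqua regia. Gold content was determined as for the aqueous samples, with indium as internal standard.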

HT-29 = assay: Compound was tested for in vitro growth inhibition of primary panel tumor cell line HT-29/219; type: functional, cell-based, Homo sapiens; in short: as §1
CH1 [4] = assay: Compound was tested for in vitro growth inhibition of Ovarian carcinoma cell line panel CH1; type: functional, cell-based; in short: as §2
SK-OV-3 [5] = assay: Compound was tested for in vitro growth inhibition of primary panel tumor cell lines SK-OV-3; type: functional, cell-based, Homo sapiens; in short: as §1
SW-620 [6] = assay: Compound was tested for in vitro growth inhibition of primary panel tumor cell lines SW620; type: functional, cell-based, Homo sapiens; in short: as §1
HT-1376 = assay: Compound was tested for in vitro growth inhibition of primary panel tumor cell line HT1376; type: functional, cell-based, Homo sapiens; in short: as §1
A2780 [7] = assay: Compound was tested for in vitro growth inhibition of Ovarian carcinoma cell line panel A2780-R; type: functional, cell-based, Homo sapiens; in short: as §2
CH1 [8] = assay: Compound was tested for in vitro growth inhibition of Ovarian carcinoma cell line panel CH1-R; type: functional, cell-based; in short: as §2
[9] = Solubility at 25 degrees Celsius in water; type: physicochemical; conditions: buffer
In short: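 5–10 mg sample was tumbled in 5.0 mL water at 25 °C for 24 h and filtered. The solution was diluted as needed and gold was quantified with 1 ppm indium as internal standard.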

[10] = Range is evaluated. (Highest IC50/Lowest IC50); type: functional
SK-OV-3 [11] = assay: Compound was tested for in vitro growth inhibition of Ovarian carcinoma cell line panel SK-OV-3; type: functional, cell-based, Homo sapiens; in short: as §2
SW-620 [12] = assay: Compound was tested for in vitro growth inhibition of primary panel tumor cell line SW620; type: functional, cell-based, Homo sapiens; in short: as §1
Mus musculus [13] = assay: Compound was evaluated for antitumor activity (T/C) in HT1376 carcinoma Xenograft, at a dosage 35 mg/kg on day 21; type: functional, organism-based; design: dose 35 mg/kg
In short: (§3)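 Nude mice carrying subcutaneous flank HT1376 fragments; treatment began once tumors were established and palpable, randomized into groups of 6 treated and 10 control mice. Dosing was ip as a suspension in 0.5% carboxymethylcellulose in 0.9% saline on days 0, 7, 14 and 21, at the MTD and two 2-fold dilutions. Tumors were measured on days 0-28. RTV = 100(mean volume at assessment)/(mean start volume); T/C = treated RTV/control RTV.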

Mus musculus [14] = assay: Compound was evaluated for antitumor activity (T/C) in HT1376 carcinoma Xenograft, at a dosage 8.75 mg/kg on day 28; type: functional, organism-based; design: dose 8.75 mg/kg; in short: as §3
Mus musculus [15] = assay: Compound was evaluated for antitumor activity (RTV) in HT1376 carcinoma Xenograft, at a dosage 17.5 mg/kg on day 21; type: functional, organism-based; design: dose 17.5 mg/kg
In short: (§4)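 HT1376 tumor fragments implanted subcutaneously in nude mice flanks; mice with established palpable tumors randomized into groups of 6 (controls 10). Compounds given intraperitoneally as suspensions in 0.5% carboxymethylcellulose in 0.9% saline, on days 0, 7, 14 and 21. Tumor dimensions on days 0, 7, 14, 21, 28. RTV = 100(mean tumor volume at assessment)/(mean start volume).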

Mus musculus [16] = assay: Compound was evaluated for antitumor activity (RTV) in HT1376 carcinoma Xenograft, at a dosage 8.75 mg/kg on day 28; type: functional, organism-based; design: dose 8.75 mg/kg; in short: as §4
Mus musculus [17] = assay: Compound was evaluated for antitumor activity (RTV) in HT1376 carcinoma Xenograft, at a dosage 35 mg/kg on day 7; type: functional, organism-based; design: dose 35 mg/kg; in short: as §4
Mus musculus [18] = assay: Compound was evaluated for antitumor activity (T/C) in HT1376 carcinoma Xenograft, at a dosage 35 mg/kg on day 14; type: functional, organism-based; design: dose 35 mg/kg; in short: as §3
Mus musculus [19] = assay: Compound was evaluated for antitumor activity (T/C) in HT1376 carcinoma Xenograft, at a dosage 8.75 mg/kg on day 21; type: functional, organism-based; design: dose 8.75 mg/kg; in short: as §3
Mus musculus [20] = assay: Compound was evaluated for antitumor activity (RTV) in HT1376 carcinoma Xenograft, at a dosage 35 mg/kg on day 14; type: functional, organism-based; design: dose 35 mg/kg; in short: as §4
Mus musculus [21] = assay: Compound was evaluated for antitumor activity (RTV) in HT1376 carcinoma Xenograft, at a dosage 8.75 mg/kg on day 7; type: functional, organism-based; design: dose 8.75 mg/kg; in short: as §4
Mus musculus [22] = assay: Compound was evaluated for antitumor activity (T/C) in HT1376 carcinoma Xenograft, at a dosage 35 mg/kg on day 7; type: functional, organism-based; design: dose 35 mg/kg; in short: as §3
Mus musculus [23] = assay: Compound was evaluated for antitumor activity (RTV) in HT1376 carcinoma Xenograft, at a dosage 8.75 mg/kg on day 14; type: functional, organism-based; design: dose 8.75 mg/kg; in short: as §4
Mus musculus [24] = assay: Compound was evaluated for antitumor activity (T/C) in HT1376 carcinoma Xenograft, at a dosage 17.5 mg/kg on day 28; type: functional, organism-based; design: dose 17.5 mg/kg
In short: (§5)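 Subcutaneous HT1376 xenografts in nude mice, 6 per treated group and 10 controls. Intraperitoneal dosing as suspensions in 0.5% carboxymethylcellulose/0.9% saline on days 0, 7, 14, 21; tumors measured weekly to day 28. T/C = RTV of treated group / RTV of untreated control group; significance by t-test at the 5% level.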

Mus musculus [25] = assay: Compound was evaluated for antitumor activity (T/C) in HT1376 carcinoma Xenograft, at a dosage 35 mg/kg on day 28; type: functional, organism-based; design: dose 35 mg/kg; in short: as §3
Mus musculus [26] = assay: Compound was evaluated for antitumor activity (RTV) in HT1376 carcinoma Xenograft, at a dosage 8.75 mg/kg on day 21; type: functional, organism-based; design: dose 8.75 mg/kg; in short: as §4
Mus musculus [27] = assay: Compound was evaluated for antitumor activity (T/C) in HT1376 carcinoma Xenograft, at a dosage 17.5 mg/kg on day 21; type: functional, organism-based; design: dose 17.5 mg/kg; in short: as §5
Mus musculus [28] = assay: Compound was evaluated for antitumor activity (RTV) in HT1376 carcinoma Xenograft, at a dosage 17.5 mg/kg on day 28; type: functional, organism-based; design: dose 17.5 mg/kg; in short: as §4
Mus musculus [29] = assay: Compound was evaluated for antitumor activity (T/C) in HT1376 carcinoma Xenograft, at a dosage 17.5 mg/kg on day 14; type: functional, organism-based; design: dose 17.5 mg/kg; in short: as §5
Mus musculus [30] = assay: Compound was evaluated for antitumor activity (T/C) in HT1376 carcinoma Xenograft, at a dosage 8.75 mg/kg on day 14; type: functional, organism-based; design: dose 8.75 mg/kg; in short: as §3
Mus musculus [31] = assay: Compound was evaluated for antitumor activity (RTV) in HT1376 carcinoma Xenograft, at a dosage 17.5 mg/kg on day 7; type: functional, organism-based; design: dose 17.5 mg/kg; in short: as §4
Mus musculus [32] = assay: Compound was evaluated for antitumor activity (RTV) in HT1376 carcinoma Xenograft, at a dosage 35 mg/kg on day 28; type: functional, organism-based; design: dose 35 mg/kg; in short: as §4
Mus musculus [33] = assay: Compound was evaluated for antitumor activity (RTV) in HT1376 carcinoma Xenograft, at a dosage 17.5 mg/kg on day 14; type: functional, organism-based; design: dose 17.5 mg/kg; in short: as §4
Mus musculus [34] = assay: Compound was evaluated for antitumor activity (RTV) in HT1376 carcinoma Xenograft, at a dosage 35 mg/kg on day 21; type: functional, organism-based; design: dose 35 mg/kg; in short: as §4
Mus musculus [35] = assay: Compound was evaluated for antitumor activity (T/C) in HT1376 carcinoma Xenograft, at a dosage 8.75 mg/kg on day 7; type: functional, organism-based; design: dose 8.75 mg/kg; in short: as §3
Mus musculus [36] = assay: Compound was evaluated for antitumor activity (T/C) in HT1376 carcinoma Xenograft, at a dosage 17.5 mg/kg on day 7; type: functional, organism-based; design: dose 17.5 mg/kg; in short: as §5
[37] = Range is evaluated.; type: functional

IC50 (A2780 [1]): 8.2 µM | IC50 (SK-OV-3 [2]): 109 µM | Solubility [3]: 920 µM | IC50 (HT-29): 55 µM | IC50 (SK-OV-3 [5]): 45 µM | IC50 (SW-620 [6]): 124 µM | IC50 (HT-1376): 30 µM | IC50 (A2780 [7]): 47 µM | Solubility [9]: 250 µM
Substance: Dichloro[2-(dimethylamino)methyl]phenyl-C,N]gold-(III) [listing 1 of 2 here]
IC50 (ZR-75-1): 27 µM | IC50 (HX62 cell line): 57 µM | IC50 (SW 1116): 119 µM | IC50 (CH1 [4]): 13 µM | IC50 (CH1 [8]): 22 µM

Substance: Dichloro[2-(dimethylamino)methyl]phenyl-C,N]gold-(III) [listing 2 of 2 here]
Range [10]: 4.6 and 13.3

IC50 (SK-OV-3 [11]): 30 µM | IC50 (A2780 [1]): 2.7 µM | Solubility [3]: 3570 µM | IC50 (HT-29): 36 µM | IC50 (SK-OV-3 [5]): 11 µM | IC50 (HT-1376): 11 µM | IC50 (SW-620 [12]): 67 µM | IC50 (A2780 [7]): 16 µM | Solubility [9]: 3580 µM
Substance: Malonato[2-(dimethylamino)methyl]phenyl-C,N]gold-(III) [listing 1 of 2 here]
IC50 (ZR-75-1): 36 µM | IC50 (HX62 cell line): 27 µM | IC50 (SW 1116): 80 µM | IC50 (CH1 [4]): 2.7 µM | IC50 (CH1 [8]): 3.3 µM

Substance: Malonato[2-(dimethylamino)methyl]phenyl-C,N]gold-(III) [listing 2 of 2 here]
T/C (Mus musculus [13]): 0.58 | T/C (Mus musculus [14]): 1.17 | RTV (Mus musculus [15]): 699 | RTV (Mus musculus [16]): 1230 | RTV (Mus musculus [17]): 210 | Range [10]: 7.3 and 11.1 | T/C (Mus musculus [18]): 0.57 | T/C (Mus musculus [19]): 1.06 | RTV (Mus musculus [20]): 292 | RTV (Mus musculus [21]): 264 | T/C (Mus musculus [22]): 0.8 | RTV (Mus musculus [23]): 513 | T/C (Mus musculus [24]): 0.76 | T/C (Mus musculus [25]): 0.77 | RTV (Mus musculus [26]): 894 | T/C (Mus musculus [27]): 0.83 | RTV (Mus musculus [28]): 802 | T/C (Mus musculus [29]): 0.88 | T/C (Mus musculus [30]): 1 | RTV (Mus musculus [31]): 266 | RTV (Mus musculus [32]): 816 | RTV (Mus musculus [33]): 451 | RTV (Mus musculus [34]): 488 | T/C (Mus musculus [35]): 1 | T/C (Mus musculus [36]): 1.01

IC50 (SK-OV-3 [11]): 42 µM | IC50 (A2780 [1]): 3.7 µM | Solubility [3]: 170 µM | IC50 (HT-29): 19 µM | IC50 (SK-OV-3 [5]): 10 µM | IC50 (HT-1376): 10 µM | IC50 (SW-620 [12]): 205 µM | IC50 (A2780 [7]): 35 µM | Solubility [9]: 430 µM
Substance: Oxalato[2-(dimethylamino)methyl]phenyl-C,N]gold-(III) Hemihydrate [listing 1 of 2 here]
IC50 (ZR-75-1): 41 µM | IC50 (HX62 cell line): 30 µM | IC50 (SW 1116): 215 µM | IC50 (CH1 [4]): 11 µM | IC50 (CH1 [8]): 13 µM

Substance: Oxalato[2-(dimethylamino)methyl]phenyl-C,N]gold-(III) Hemihydrate [listing 2 of 2 here]
Range [10]: 21.5 | Range [37]: 11.4
